{"source": "ChEMBL document CHEMBL1671778", "about": "“Synthesis and serotonin transporter activity of 1,3-bis(aryl)-2-nitro-1-propenes as a new class of anticancer agents” (Bioorg Med Chem, 2011)", "key": {"[1]": {"assay": "Cytotoxicity against human chemosensitive MUTU-I cells expressing SERT assessed as decrease in cell viability 10 or 50 uM after 24 hrs Alamar blue assay"}, "MUTU-I [2]": {"test_system": "MUTU-I", "assay": "Induction of apoptosis in human chemosensitive MUTU-I cells assessed as caspase 3/7 activation at 10 uM after 4 hrs", "type": "functional, cell-based"}, "MUTU-I [3]": {"test_system": "MUTU-I", "assay": "Induction of apoptosis in human chemosensitive MUTU-I cells assessed as induction of PARP cleavage at 10 uM after 4 hrs", "type": "functional, cell-based", "how_it_was_run": "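PARP cleavage by Western blot: 5x10^6 cells pelleted (500 ×g, 5 min), washed, and lysed in Laemmli buffer with protease inhibitors. Lysates run on 8% SDS-PAGE, transferred to PVDF, and probed with anti-PARP detecting full-length 113 kDa and cleaved 85 kDa forms. HRP secondary antibody, chemiluminescence detection.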"}, "MUTU-I [4]": {"test_system": "MUTU-I", "assay": "Induction of apoptosis in human chemosensitive MUTU-I cells assessed as chromatin condensation and membrane bledding at 10 uM after 4 hrs", "type": "functional, cell-based", "how_it_was_run": "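Cells at 3x10^5 cells/mL exposed for 4 h or 8 h. 150 µl aliquots were cytocentrifuged onto slides (500 ×g, 2 min), air-dried, methanol-fixed, and stained with eosin Y and methylene blue. Morphology was examined by light microscopy at 60x.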"}, "SH-SY5Y [5]": {"test_system": "SH-SY5Y", "assay": "Cytotoxicity against human SH-SY5Y cells expressing human SERT assessed as decrease in cell viability after 48 hrs neutral red dye assay", "type": "functional, cell-based"}, "SH-SY5Y [6]": {"test_system": "SH-SY5Y", "assay": "Antiproliferative activity against human SH-SY5Y cells after 24 hrs Alamar blue assay", "type": "functional, cell-based", "how_it_was_run": "(§1)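 Alamar Blue viability: 1-5x10^4 cells/well treated 24 h, then Alamar Blue (pre-warmed) 4-6 h at 37 °C in the dark. Fluorescence read at 590 nm (excitation 544 nm), background of medium plus dye subtracted, untreated cells = 100% viability. Miconazole 10 µM as cell-death control. Range 1 µM-1 mM, triplicate on two independent days. pEC50 from non-linear sigmoidal regression.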"}, "DG-75 [7]": {"test_system": "DG-75", "assay": "Cytotoxicity against human chemoresistant DG75 cells expressing SERT assessed as decrease in cell viability 10 or 50 uM after 72 hrs Alamar blue assay", "type": "functional, cell-based", "how_it_was_run": "(§2)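 1-5x10^4 cells/200 µl given 10 or 50 µM for 24 h (MUTU-I, MDA-MB231, PBMC) or […]. Alamar Blue at 37 °C in the dark 4-6 h, then fluorescence read with 544/590 nm. Media-only background subtracted; untreated cells set as 100% viability. Mean of six points (triplicate, two independent days). PBMCs from a healthy donor, isolated by ficoll density separation.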"}, "MDA-MB-231": {"test_system": "MDA-MB-231", "assay": "Cytotoxicity against human MDA-MB-231 cells assessed as decrease in cell viability 10 or 50 uM after 24 hrs Alamar blue assay", "type": "functional, cell-based", "how_it_was_run": "as §2"}, "PBMC": {"test_system": "PBMC", "assay": "Cytotoxicity against human PBMC cells assessed as decrease in cell viability 10 or 50 uM after 24 hrs Alamar blue assay", "type": "cell-based", "how_it_was_run": "as §2"}, "DG-75 [8]": {"test_system": "DG-75", "assay": "Induction of apoptosis in human chemoresistant DG75 cells assessed as formation of apoptotic bodies by propidium iodide FACS analysis", "type": "functional, cell-based"}, "[9]": {"assay": "Induction of apoptosis in human chemosensitive MUTU-I cells assessed as formation of apoptotic bodies by propidium iodide FACS analysis", "type": "functional, cell-based"}, "HEK293 [10]": {"test_system": "HEK293", "assay": "Cytotoxicity against human HEK293 cells assessed as decrease in cell viability after 48 hrs neutral red dye assay", "type": "functional, cell-based", "conditions": "HEK293, 48 h", "how_it_was_run": "(§3)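 5x10^4 cells/well grown to sub-confluence (24-36 h), then exposed to compound 48 h. Neutral red dye 3+1 h, solubilised in 50% ethanol/1% acetic acid, absorbance 540 nm (690 nm background). Viability as percent of vehicle-treated cells; pEC50 by non-linear sigmoidal regression over 4 concentrations, triplicate on two independent days. Controls 30 mM sodium azide, 2% Triton-X. HEK293-hSERT cells kept in Geneticin, used up to 30 passages.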"}, "HEK293 [11]": {"test_system": "HEK293", "assay": "Cytotoxicity against human HEK293 cells expressing human SERT assessed as decrease in cell viability after 48 hrs neutral red dye assay", "type": "functional, cell-based", "conditions": "HEK293, 48 h", "how_it_was_run": "as §3"}, "[12]": {"target": "T1, Sodium-dependent serotonin transporter (Homo sapiens, UniProt P31645)", "assay": "Inhibition of [3H]-serotonin reuptake at human SERT expressed in HEK293 cells after 15 to 20 mins by fluorescence neurotransmitter transporter assay", "type": "cell-based"}, "DG-75 [13]": {"test_system": "DG-75", "assay": "Antiproliferative activity against human DG75 cells after 24 hrs Alamar blue assay", "type": "functional, cell-based", "conditions": "DG-75, 24 h", "how_it_was_run": "as §1"}, "[14]": {"target": "T1, Sodium-dependent serotonin transporter", "conditions": "HEK293, at 100 µM"}, "[15]": {"target": "T1, Sodium-dependent serotonin transporter", "conditions": "HEK293, at 1 µM"}}, "note": "pEC50, pIC50: −log10 of the molar value. Calls of active or inactive are those of the source. No cut-off for these calls is given here."}
{"smiles": "CC(=O)O[C@H]1C(=O)[C@@]2(C)[C@H]([C@H](OC(=O)c3ccccc3)[C@]3(O)C[C@H](OC(=O)[C@H](O)[C@@H](NC(=O)c4ccccc4)c4ccccc4)C(C)=C1C3(C)C)[C@]1(OC(C)=O)CO[C@@H]1C[C@@H]2O", "note": "[PACLITAXEL]", "values": [{"measurement": "pIC50", "setting": "[1]", "value": 8.00}, {"measurement": "Activity", "setting": "MUTU-I [2]", "value": "inactive"}, {"measurement": "Activity", "setting": "MUTU-I [3]", "value": "inactive"}, {"measurement": "Activity", "setting": "MUTU-I [4]", "value": "inactive"}]}
{"smiles": "CSc1ccc(CC(Cc2ccc(SC)cc2)NC=O)cc1", "values": [{"measurement": "pEC50", "setting": "SH-SY5Y [5]", "value": 4.50}, {"measurement": "pEC50", "setting": "SH-SY5Y [6]", "value": 4.50}, {"measurement": "Activity", "setting": "DG-75 [7]", "value": "Active"}, {"measurement": "pEC50", "setting": "DG-75 [7]; DG-75, 72 h", "value": 4.50}, {"measurement": "Activity", "setting": "MDA-MB-231", "value": "Active"}, {"measurement": "Activity", "setting": "PBMC", "value": "Non-toxic"}, {"measurement": "pEC50", "setting": "DG-75 [8]", "value": 5.00}, {"measurement": "pEC50", "setting": "[9]", "value": 4.89}, {"measurement": "pEC50", "setting": "HEK293 [10]", "value": "< 2.00"}, {"measurement": "pEC50", "setting": "HEK293 [11]", "value": 4.00}, {"measurement": "pIC50", "setting": "[12]", "value": 4.80}, {"measurement": "pEC50", "setting": "DG-75 [13]", "value": 2.30}, {"measurement": "inhibition", "setting": "[14]", "value": 85, "unit": "%"}, {"measurement": "inhibition", "setting": "[15]", "value": 5, "unit": "%"}]}
